Assay results: ChEMBL document CHEMBL1124266, “Stereoelectronic factors influencing the biological activity and DNA interaction of synthetic antitumor agents modeled on CC-1065” (J Med Chem, 1988)
Values belong to the compound of their own block, whether it stands above or below them. Active and inactive are the calls of the source. The calls are words filed in the database; no cut-off is given here.

Legend:
[1] = system: L1210; assay: In vitro concentration required to inhibit 50% growth of murine L1210 leukemia cells; format: functional; settings: Mus musculus, read-out: ID50 (the source's name)
In short: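 Mouse L1210 leukemia cells in RPMI 1634 with 5% fetal calf serum, 0.075% sodium bicarbonate, penicillin 0.1 mg/mL and streptomycin 50 μg/mL. Drug aliquots added to tubes, then cells at approximately 5 × 10³ cells/mL. Incubation 37 °C for 3 days; cell number by Coulter counter. ID₅₀ = nM concentration giving 50% growth inhibition.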

[2] = Lipophilic/hydrophilic partitioning (RP-TLC); format: ADME; settings: 2:1 DMF-saline
In short: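 Reverse-phase TLC developed in 2:1 DMF–saline (0.9% NaCl). Plates scanned at 350 nm. R_f values averaged from two to four determinations.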

[3] = system: P388; assay: In vivo optimum dose given on days 1, 5, and 9 to mice implanted intraperitoneally with P388 leukemia cells; format: functional, Mus musculus
In short: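 P388 cells (10⁶/mouse) implanted ip into male BDF1 mice on day 0. Dosing ip on days 1, 5 and 9 in 2% DMA/10% Emulphor 620-P/water vehicle. Six mice per group. Optimum dose given in mg/kg per day, judged by increase in median life span.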

[4] = system: P388; assay: In vivo % increase in life span of treated animals (OD) over that of control mice bearing tumor, determined against P388 leukemia cells; format: functional, Mus musculus
In short: (§1)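 Male BDF1 mice inoculated ip with 10⁶ P388 cells (tumor passaged in DBA/2 females) on day 0. Drug ip on days 1, 5, 9 in 2% DMA, 10% Emulphor 620-P, water. Six mice per group. %ILS = (median death day treated / median death day untreated control − 1) × 100, at optimum dose. 30-day survivors counted as cured.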

[5] = system: Nucleic Acid; assay: Induced circular dichroism (ICD), expressed as molar ellipticity, in the presence of calf-thymus DNA; format: functional; settings: Bos taurus
In short: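 Drug stock (1–4 mg/mL in DMA, DMF or DMSO) injected into calf-thymus DNA (11 × 10⁻⁵ M) in 0.01 M phosphate buffer pH 7.2. Final drug 0.85 × 10⁻⁵ M, base-to-drug ratio 13. Stood 24 h at room temperature before CD spectrum. Value is molar ellipticity at long-wavelength maximum, ca. 350 nm.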

[6] = system: Mus musculus; assay: In vivo optimum dose (OD), given on days 1, 5, and 9 to mice bearing P388 leukemia; format: functional
In short: (§2)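 P388 leukemia kept by serial passage in female DBA/2 mice. Male BDF1 mice were given 10^6 cells ip on day 0. Drug was given ip on days 1, 5 and 9 in 2% DMA/10% Emulphor 620-P/water, with six mice per group. Optimum dose was in mg/kg per day. %ILS came from the median day of death versus untreated tumor-bearing controls. Mice alive at 30 days were counted as cured.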

[7] = Pseudo-first order rate constant at pH 3 followed spectrophotometrically; format: ADME
In short: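 Acid-catalyzed cyclopropyl ring opening in methanolic buffer at pH 3, tracked by loss of the 344–370 nm absorption band. Residual long-wavelength absorbance at 2 weeks subtracted. Rate from ln(A/A₀) vs time, linear for at least 2 half-lives. Drug 20–120 µM.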

[8] = system: Mus musculus; assay: In vivo % increase in life span of treated animals (OD) over that of control mice bearing P388 leukemia; format: functional; in short: as §1
[9] = system: P388; assay: In vivo % increase in life span of treated animals (OD) over that of control mice bearing tumor, determined against P388 leukemia cells; NA=no activity(<20% ILS); format: functional, organism-based; settings: Mus musculus; in short: as §2
[10] = Pseudo-first order rate constant at pH 3 followed spectrophotometrically; Stable; format: ADME

SMILES: Cc1c[nH]c2c1C13CC1CN(C(=O)c1cc4cc(NC(=O)c5ccccc5)ccc4[nH]1)C3=CC2=O (stereo unspecified)
IC50 [1]: 0.07 nM
Rf [2]: 0.43
OD [3]: 0.05 mg/kg/day
ILS [4]: 82%
ICD [5]: 0.036

SMILES: Cc1c[nH]c2c1C13CC1CN(C(=O)c1cc4ccccc4n1C)C3=CC2=O (stereo unspecified)
IC50 [1]: 10 nM
OD [6]: 8 mg/kg/day
k [7]: 1e-05
ILS [8]: 44%
ICD [5]: 0.003

IC50 [1]: 900 nM
Rf [2]: 0.87
k [10]: Stable
SMILES: Cc1c[nH]c2c1C13CC1CN=C3C=C2O (stereo unspecified)
ILS [9]: inactive
OD [3]: 10 mg/kg/day
ICD [5]: 0

SMILES: Cc1c[nH]c2c1C13CC1CN(C(=O)c1cc4cc(NC(=O)c5cc6ccccc6o5)ccc4[nH]1)C3=CC2=O (stereo unspecified)
IC50 [1]: 0.02 nM
k [7]: 1e-05
Rf [2]: 0.3
OD [3]: 0.05 mg/kg/day
ILS [4]: 170%
ICD [5]: 0.05

SMILES: Cc1c[nH]c2c1C13CC1CN(C(=O)c1cc4cc(NC(=O)c5cc6cc(NC(=O)c7ccccc7)ccc6[nH]5)ccc4[nH]1)C3=CC2=O (stereo unspecified)
IC50 [1]: 0.01 nM
Rf [2]: 0.3
OD [3]: 0.1 mg/kg/day
ILS [4]: 77%
ICD [5]: 0.033

IC50 [1]: 100 nM
Rf [2]: 0.07
SMILES: CCCCCCCCCC(=O)N1CC2CC23C1=CC(=O)c1[nH]cc(C)c13 (stereo unspecified)
ILS [9]: inactive
OD [3]: 40 mg/kg/day
ICD [5]: 0

SMILES: Cc1c[nH]c2c1C13CC1CN(C(=O)c1ccc4ccccc4n1)C3=CC2=O (stereo unspecified)
IC50 [1]: 10 nM
k [7]: 1.2e-05
Rf [2]: 0.5
OD [3]: 6 mg/kg/day
ILS [4]: 142%
ICD [5]: 0.001

SMILES: Cc1c[nH]c2c1C13CC1CN(C(=O)c1ccc[nH]1)C3=CC2=O (stereo unspecified)
IC50 [1]: 2 nM
Rf [2]: 0.7
OD [3]: 1 mg/kg/day
ILS [4]: 71%
ICD [5]: 0.01

SMILES: Cc1c[nH]c2c1C13CC1CN(C(=O)c1cc4cc(NC(N)=O)ccc4[nH]1)C3=CC2=O (stereo unspecified)
IC50 [1]: 0.6 nM
k [7]: 1e-05
Rf [2]: 0.89
OD [3]: 0.06 mg/kg/day
ILS [4]: 65%
ICD [5]: 0.047

SMILES: COc1c(O)c2c(c3cc(C(=O)N4CCc5c4c(O)c(OC)c4[nH]c(C(=O)N6C[C@H]7C[C@@]78C6=CC(=O)c6[nH]cc(C)c68)cc54)[nH]c13)CCN2C(N)=O [(+)-CC-1065]
IC50 [1]: 0.07 nM
Rf [2]: 0.39
OD [3]: 0.1 mg/kg/day
ILS [4]: 62%
ICD [5]: 0.28

SMILES: Cc1c[nH]c2c1C13CC1CN(C(=O)c1cc4cc(NC(=O)c5cc6cc(NC(N)=O)ccc6[nH]5)ccc4[nH]1)C3=CC2=O (stereo unspecified)
IC50 [1]: 0.3 nM
OD [3]: 0.1 mg/kg/day
ILS [4]: 121%
ICD [5]: 0.075

IC50 [1]: 30 nM
Rf [2]: 0.39
SMILES: CC1=C(C(=O)N2CC3CC34C2=CC(=O)c2[nH]cc(C)c24)Cc2ccccc21 (stereo unspecified)
ILS [9]: inactive
OD [3]: 17 mg/kg/day
ICD [5]: 0.004

SMILES: Cc1c[nH]c2c1C13CC1CN(C(=O)c1cc4ccccc4[nH]1)C3=CC2=O (stereo unspecified)
IC50 [1]: 0.2 nM
k [7]: 1e-05
Rf [2]: 0.45
OD [3]: 0.4 mg/kg/day
ILS [4]: 90%
ICD [5]: 0.036

SMILES: CC(=O)N1CC2CC23C1=CC(=O)c1[nH]cc(C)c13 (stereo unspecified)
IC50 [1]: 20 nM
Rf [2]: 0.9
OD [3]: 3 mg/kg/day
ILS [4]: 45%
ICD [5]: 0

SMILES: CCCCCC(=O)Nc1ccc2nc(C(=O)N3CC4CC45C3=CC(=O)c3[nH]cc(C)c35)ccc2c1 (stereo unspecified)
IC50 [1]: 100 nM
Rf [2]: 0.15
OD [3]: 21 mg/kg/day
ILS [4]: 127%

SMILES: Cc1c[nH]c2c1C13CC1CN(C(=O)c1ccc4ccccc4c1)C3=CC2=O (stereo unspecified)
IC50 [1]: 7 nM
Rf [2]: 0.46
OD [3]: 6 mg/kg/day
ILS [4]: 73%
ICD [5]: 0

SMILES: Cc1c[nH]c2c1C13CC1CN(C(=O)c1cc4cc(NC(=O)c5cc6ccccc6[nH]5)ccc4[nH]1)C3=CC2=O (stereo unspecified)
IC50 [1]: 0.01 nM
Rf [2]: 0.3
OD [3]: 0.05 mg/kg/day
ILS [4]: 159%
ICD [5]: 0.07

SMILES: Cc1c[nH]c2c1C13CC1CN(C(=O)c1ccc(NC(=O)c4ccccc4)cc1)C3=CC2=O (stereo unspecified)
IC50 [1]: 0.5 nM
Rf [2]: 0.42
OD [3]: 0.5 mg/kg/day
ILS [4]: 83%
ICD [5]: 0.011

SMILES: Cc1c[nH]c2c1C13CC1CN(C(=O)c1ccccc1)C3=CC2=O (stereo unspecified)
IC50 [1]: 3 nM
k [7]: 9e-06
Rf [2]: 0.63
OD [3]: 12 mg/kg/day
ILS [4]: 71%
ICD [5]: < 0.001

SMILES: CCCCCC(=O)N1CC2CC23C1=CC(=O)c1[nH]cc(C)c13 (stereo unspecified)
IC50 [1]: 3 nM
k [7]: 8e-06
Rf [2]: 0.35
OD [3]: 2 mg/kg/day
ILS [4]: 100%
ICD [5]: 0

SMILES: Cc1c[nH]c2c1C13CC1CN(C(=O)c1cc4ccccc4o1)C3=CC2=O (stereo unspecified)
IC50 [1]: 0.04 nM
OD [6]: 0.25 mg/kg/day
k [7]: 1.1e-05
ILS [8]: 110%
ICD [5]: 0.006

SMILES: Cc1c[nH]c2c1C13CC1CN(C(=O)c1cc4ccccc4s1)C3=CC2=O (stereo unspecified)
IC50 [1]: 0.3 nM
k [7]: 1.1e-05
Rf [2]: 0.41
OD [3]: 0.8 mg/kg/day
ILS [4]: 100%
ICD [5]: 0.007

SMILES: COc1ccc2[nH]c(C(=O)N3CC4CC45C3=CC(=O)c3[nH]cc(C)c35)cc2c1 (stereo unspecified)
IC50 [1]: 0.01 nM
k [7]: 1e-05
Rf [2]: 0.47
OD [3]: 0.05 mg/kg/day
ILS [4]: 95%
ICD [5]: 0.022

SMILES: Cc1c[nH]c2c1C13CC1CN(C(=O)c1ccccn1)C3=CC2=O (stereo unspecified)
IC50 [1]: 10 nM
k [7]: 1.2e-05
Rf [2]: 0.76
OD [3]: 15 mg/kg/day
ILS [4]: 69%
ICD [5]: 0

IC50 [1]: 900 nM
Rf [2]: 0.58
SMILES: Cc1c[nH]c2c1C13CC1CN(S(=O)(=O)c1ccccc1)C3=CC2=O (stereo unspecified)

SMILES: Cc1c[nH]c2c1C13CC1CN(S(C)(=O)=O)C3=CC2=O (stereo unspecified)
IC50 [1]: 100 nM
k [7]: 3e-06
Rf [2]: 0.82
OD [3]: 25 mg/kg/day
ILS [4]: 60%
ICD [5]: 0

SMILES: Cc1c[nH]c2c1C13CC1CN(C(=O)OC(C)(C)C)C3=CC2=O (stereo unspecified)
IC50 [1]: 300 nM
k [7]: 5e-06
Rf [2]: 0.35
ICD [5]: 0

SMILES: COc1c(O)ccc2cc(C(=O)N3CC4CC45C3=CC(=O)c3[nH]cc(C)c35)[nH]c12 (stereo unspecified)
IC50 [1]: 0.1 nM
k [7]: 1e-05
Rf [2]: 0.63
OD [3]: 0.05 mg/kg/day
ILS [4]: 55%
ICD [5]: 0.037
